How the values were obtained:
Assay type in all cases: cell-based, Homo sapiens
[1] = test system: hMC4R/TM3 hMC2R; assay: […]-NDP-MSH displacement on transfected cells; details: read-out: THIQ Ki; whole HEK293 cells, MEM with 0.2% BSA, 1 h
[2] = test system: hMC4R/TM5 hMC2R; assay: […]-NDP-MSH displacement on transfected cells; details: read-out: THIQ Ki; whole HEK293 cells, MEM with 0.2% BSA, 1 h
[3] = test system: hMC4R/TM2 hMC2R; assay: cAMP accumulation; details: read-out: THIQ (EC50 (nM)); HEK293 cells, 1 h, 37°C, 1 mM IBMX; agonist
Method in brief: (§1)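 HEK293 cells stably expressing FLAG-tagged hMC4R chimeras, with one TM swapped for the homologous hMC2R segment, were selected with G418. Cells were incubated in EBSS with test compound (10−10–10−6 M) and 10−3 M IBMX for 1 h at 37°C. The reaction was stopped with ice-cold ethanol and the supernatant dried under nitrogen at 55°C. Duplicate wells, three separate experiments; sigmoid variable-slope fit.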

[4] = test system: hMC4R/TM5 hMC2R; assay: cAMP accumulation; details: read-out: THIQ (EC50 (nM)); HEK293 cells, 1 h, 37°C, 1 mM IBMX; agonist
Method in brief: as §1

[5] = test system: hMC4R/TM3 hMC2R; assay: cAMP accumulation; details: read-out: THIQ (EC50 (nM)); HEK293 cells, 1 h, 37°C, 1 mM IBMX; agonist
Method in brief: as §1

[6] = test system: hMC4R/TM2 hMC2R; assay: […]-NDP-MSH displacement on transfected cells; details: read-out: THIQ Ki; whole HEK293 cells, MEM with 0.2% BSA, 1 h
[7] = test system: hMC4R/TM6 hMC2R; assay: cAMP accumulation; details: read-out: THIQ (EC50 (nM)); HEK293 cells, 1 h, 37°C, 1 mM IBMX; agonist
Method in brief: as §1

[8] = test system: hMC4R/TM4 hMC2R; assay: […]-NDP-MSH displacement on transfected cells; details: read-out: THIQ Ki; whole HEK293 cells, MEM with 0.2% BSA, 1 h
[9] = test system: hMC4R/TM6 hMC2R; assay: […]-NDP-MSH displacement on transfected cells; details: read-out: THIQ Ki; whole HEK293 cells, MEM with 0.2% BSA, 1 h
[10] = test system: hMC4R/TM4 hMC2R; assay: cAMP accumulation; details: read-out: THIQ (EC50 (nM)); HEK293 cells, 1 h, 37°C, 1 mM IBMX; agonist
Method in brief: as §1

EC50 [3]: 3.1 ± 0.3 nM | EC50 [4]: 3.9 ± 0.4 nM | EC50 [5]: 91 ± 6.2 nM | EC50 [7]: 2.8 ± 0.6 nM | EC50 [10]: 3.5 ± 0.3 nM
SMILES: O=C(N[C@H](Cc1ccc(Cl)cc1)C(=O)N1CCC(Cn2cncn2)(C2CCCCC2)CC1)[C@H]1Cc2ccccc2CN1 [THIQ, N-(3R)-1 4-tetrahydroisoquinolinium-3-ylcarbonyl-(1R)-1-(4-chlorobenzyl)-2-4-cyclohexyl-4-(1H-1,2,4-triazol-1-ylmethyl)piperidin-1-yl-2-oxoethylamine]
Ki [1]: 76.2 ± 17.3 nM | Ki [2]: 6.7 ± 3.4 nM | Ki [6]: 6.2 ± 0.2 nM | Ki [8]: 7.2 ± 2.3 nM | Ki [9]: 5.3 ± 0.2 nM
